This is an account of results in ChEMBL document CHEMBL4513216, “Probing the Open Global Health Chemical Diversity Library for Multistage-Active Starting Points for Next-Generation Antimalarials” (ACS Infect Dis, 2020).

Structures are written as SMILES.

The nature of the data set: Toxicity liver stage against HepG2, at 10uM. Format: cell-based. Details: test concentration 10 uM, cell line HepG2-A16-CD81EGFP. To be noted: human, HepG2-A16-CD81EGFP cells; read-out: INHIBITION
A digest of the protocol: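 Uninfected HepG2-A16-CD81EGFP cells, 3 × 10^3 per well, 1536-well, plated on prespotted compound at 10 μM final, parasite-free screening media added to match infected plates; puromycin 10 μM positive, DMSO 0.5% negative; run in parallel with 48 h PbLuc assay at 37 °C, 5% CO2; viability by CellTiter-Glo luminescence, normalized to controls.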
Take `CCSc1nc2ccccc2c(=O)n1OCC(=O)OC`: the cytotoxicity at 10 µM is -5.49%.

As to `Cc1cc(S(=O)(=O)N(CC(N)=O)CC(C)C)ccc1Br`, the cytotoxicity at 10 µM was -10.1%. The result for `CC(C)(C)C(CCO)NC(=O)Nc1ccncc1` (configuration not stated) reads -3.28%. The result for `CN1CCC(N[C@@H]2CO[C@H](CNC(=O)Nc3ccccc3)[C@H]2O)CC1` reads 6.31%; that for `COc1ccc(CC(=O)N2CC(=O)NCC(C)(C)C2)cc1`, -0.634%. The result for `O=C(Nc1cccc(C(F)(F)F)c1)N1CCN(CCn2ccnc2)CC1` reads -25.3%; that for `CS(=O)(=O)N1CCN(C(=O)C2CSCCC(=O)N2)CC1` (configuration not stated), 0.565%.

Regarding `Cc1cncc(Oc2ccc(CN)cc2)n1`, the cytotoxicity at 10 µM worked out at 9.81%. The value for `CCc1cnc(N2CCC3(CCN(Cc4cccc(C)c4)C3=O)C2)nc1` (configuration not stated) was -0.891%. The result for `CCCS(=O)(=O)N1CCOC2(COCCN(C(C)=O)C2)C1` (configuration not stated) reads 19.9%; that for `O=C([C@H]1COC[C@H]2CN(CC3CC3)C[C@H]21)N1CCOCC1`, 11.8%; that for `CO[C@@H]1CCN(c2ncc(F)cn2)[C@@H]2CN(CC3CC3)C[C@@H]21`, 12.3%. The result for `Cc1ccsc1C(=O)N1CCCn2nnc(Cn3cccn3)c2C1` reads 7.37%; that for `CC(C)Nc1ncnc2c1CCN(c1cc(C(F)(F)F)ncn1)CC2`, 6.07%. Take `O=C(NCc1cccnc1)C1=NOC2(CCCN(CCO)C2)C1` (configuration not stated): the cytotoxicity at 10 µM stood at 5.66%. The result for `COc1cc(C2SCC(=O)Nc3n[nH]cc32)cc(OC)c1O` (configuration not stated) reads 7.85%; that for `CCn1nc(C)c2c1cnn2CCNS(=O)(=O)c1cccs1`, 4.51%; that for `Clc1cccc(Cl)c1CNCCOc1ccccn1`, -13.2%. Consider `O=C(NCC(F)F)c1cc(-c2ccccc2)nc2ncnn12`, for which the cytotoxicity at 10 µM is -3.37%. Regarding `CCOC(=O)C1=NOC(Cc2cc(OC)c3c(c2)OCO3)C1` (configuration not stated), the cytotoxicity at 10 µM came out at 9.98%. The result for `Cc1cccc(NC(=O)c2cccc(OCc3nnnn3C)c2)n1` reads 3%; that for `CN[C@@H]1CCC[C@@H](Oc2ccccc2Oc2ccc(C)cc2)[C@@H]1O`, -14.2%; that for `CN(C(=O)c1cn(C)cn1)[C@@H]1CCC[C@@H](Oc2ccccc2)[C@@H]1O`, 23%. The value for `NCCn1nc(C2CCN(Cc3ccccc3)C2)c2nccnc21` (configuration not stated) was 0.975%; that for `COc1cc(Br)cc(CNC2CCCNC2=O)c1O` (configuration not stated) was 2.37%; that for `CC(O)CN(Cc1cccc(C(=O)N(C)C)c1)c1ccccc1` (configuration not stated) was 2.45%. The value for `CN(Cc1cscn1)C(=O)C(c1ccccc1)N1CCSCC1` (configuration not stated) was 9.26%; that for `Cc1n[nH]cc1CNC(=O)Nc1cccc(OCC(F)(F)F)c1` was 8.64%.

Consider `CCS(=O)(=O)c1ccc(N2CCC(NC(=O)CC3CCCC3)CC2)cc1`, for which the cytotoxicity at 10 µM was found to be 22.7%. The value for `Cc1noc(CS(=O)(=O)C/C=C/c2ccccc2)n1` was -10.9%; that for `CCOc1ccccc1Oc1ccc(CN)cn1` was 6.03%; that for `Cc1cnc(CCN(C)C(=O)c2ccc(O)nc2C)s1` was -1.56%. The value for `CCOc1ccc(CSC(C)c2nc(C)no2)nc1` (configuration not stated) was -9.32%; that for `CCC1CN(C)c2ccccc2CN1C(=O)Nc1cccc(F)c1` (configuration not stated) was 5.9%; that for `CCOCCNC(=O)C(CCSC)NC(=O)c1ccc2ccccc2n1` (configuration not stated) was -9.95%.

Consider `CC(O)CN1CCN(Cc2csc(-c3ncccn3)n2)CC1` (configuration not stated), for which the cytotoxicity at 10 µM was 5.4%.

On to `Cc1nc(CN2CCC23CCN(C(=O)c2ccco2)CC3)cs1`, for which the cytotoxicity at 10 µM was -98.9%. The result for `CC(=O)NCC(=O)N1Cc2cnc(CC(C)C)nc2C1` reads -6.12%; that for `O=C(Nc1ccccc1)c1cccc(S(=O)(=O)NC[C@@H]2C[C@H](F)CN2)c1`, 2.83%; that for `O=C(CCN1CCCC(CC2CC2)(C(=O)O)C1)NC1CCCC1` (configuration not stated), 18.7%. The value for `CSc1cccc(CN(C)C(=O)c2cccc(C3CCCNC3)c2)c1` (configuration not stated) was -1.08%; that for `CCc1nnc(NC(=O)CCN2CC=C(c3cnn(C)c3)CC2)s1` was 2.66%. As to `Cc1cccc2c(=O)c(C(=O)N3CCCC4(CN(C)C(=O)O4)C3)c[nH]c12` (configuration not stated), the cytotoxicity at 10 µM was 10.5%. The result for `CCC(C)Oc1ccc(CNCCNC(C)=O)cc1Cl` (configuration not stated) reads 1.12%. The result for `Cc1ccc(CN(CCN(C)C)C(=O)Nc2ccc(C)c(C#N)c2)s1` reads 5.57%. The result for `Cc1nccn1CCCN1CCC(c2nccn2CC2CCC2)CC1` reads -20.8%; that for `Cc1ccccc1N1CCCN(C(=O)CC2CN(C(C)C)CCO2)CC1` (configuration not stated), -3.11%; that for `CCc1nc(C2CCCN2Cc2cc(C)nc3ccccc23)no1` (configuration not stated), 86%. `CCc1nc(C2CCCN(C(=O)c3ccccc3F)C2)no1` (configuration not stated): the cytotoxicity at 10 µM worked out at 2.64%.

As for `CCOCCN1CCC(C(=O)c2cc(F)ccc2F)CC1`, the cytotoxicity at 10 µM was -7.33%. As for `Cn1cc(NS(=O)(=O)c2ccc(C(F)(F)F)cc2)ccc1=O`, the cytotoxicity at 10 µM was 6.08%. The result for `CCn1cc(NC(=O)NCC(O)COc2ccccc2)cn1` (configuration not stated) reads -8.6%. Turning to `CCn1nc2c(cc1=O)CN(Cc1nc(-c3cccs3)no1)CC2`, the cytotoxicity at 10 µM was -8.99%. The value for `NC(=O)C1CCCN(c2ccc(CNC(=O)c3cnsn3)cc2)C1` (configuration not stated) was 2.25%. The result for `c1cc(CNCC2CNc3ccnn3C2)cc(OC2CCCC2)n1` (configuration not stated) reads -3.02%. The value for `CCN1CCN(CCNC(=O)c2ccn(-c3ccc(F)cc3)n2)CC1` was -26.2%; that for `Cc1nc(C)n(C2CCCN(C(=O)c3cscn3)C2)n1` (configuration not stated) was -8.78%; that for `Cc1nc(CN(C)CC2CCCN2c2cccnn2)nc2ccccc12` (configuration not stated) was -6.31%.

In the case of `CCCNC(=O)CNc1cc(C#N)ccc1OCC`, the cytotoxicity at 10 µM was -11.6%.

`Cc1nc(C)n(CC2CCCN(Cc3nc(C4CC4)no3)C2)n1` (configuration not stated): the cytotoxicity at 10 µM is -7.76%. The result for `Cc1nc(CN2CCCN(C(=O)c3ccccn3)CC2)oc1C` reads 0.289%; that for `CC(c1nc(C2CC2)no1)N1CCN(Cc2cccc(C#N)c2)CC1` (configuration not stated), 3.92%. The value for `CC(C)NC(=O)[C@@]12CCO[C@@H]1CCN(Cc1ccco1)C2` was -3.31%; that for `CC(C)NC(=O)N1CCC2(CCC(=O)N2CCN(C)C)CC1` was -7.13%; that for `O=C(NCc1cn2c(n1)CN(CC1CCOCC1)CC2)C1CCC1` was -12.1%. The result for `Cc1ccc(CNC2CCCc3c2cnn3Cc2ccccc2)s1` (configuration not stated) reads 0.338%. In the case of `Cc1nc(N2CCOCC2)nc2c1CCN(Cc1ccsc1)CC2`, the cytotoxicity at 10 µM was -130%. The result for `Cc1ccc(CNC2CC3(CCN(CCO)CC3)c3ccccc32)s1` (configuration not stated) reads -108%; that for `O=C(c1ccccc1)N1CCC2(CC1)CNc1c(F)cccc12`, 7.33%. Turning to `Cc1nnsc1CN1C[C@H]2CC[C@@H](C1)N(Cc1ccccc1)C2`, the cytotoxicity at 10 µM worked out at 9.47%. The result for `CSc1ccccc1CN1C[C@@H]2CC[C@H]1CN(Cc1[nH]cnc1C)C2` reads -8.96%; that for `CC1(C)CC(n2cc3nc(N4CCOCC4)[nH]cc-3c2=O)CC(C)(C)N1`, -19.9%.
